Experimental data: ChEMBL document CHEMBL1255475, “Mutant prevention concentrations of four carbapenems against gram-negative rods” (2010)
Values after ≈ are worked out from the molar mass of the structure shown.

What was measured:
Format in all cases: functional
Acinetobacter baumannii [1] = experiment: Antibacterial activity against Acinetobacter baumannii A897 assessed as mutant prevention concentration after overnight incubation
Acinetobacter baumannii [2] = experiment: Antibacterial activity against Acinetobacter baumannii A894 assessed as mutant prevention concentration after overnight incubation
Acinetobacter baumannii [3] = experiment: Antibacterial activity against Acinetobacter baumannii A903 assessed as mutant prevention concentration after overnight incubation
Klebsiella pneumoniae [4] = experiment: Antibacterial activity against beta-lactamase-negative Klebsiella pneumoniae E418 assessed as mutant prevention concentration after overnight incubation
Method in brief: (§1)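 Overnight growth on blood trypticase soy agar (35°C, air) was resuspended in 0.9% saline and counted on drug-free Mueller-Hinton agar. […] Colonies were retested by agar dilution to confirm mutants. MPC was the lowest concentration preventing resistant-mutant growth.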

Klebsiella pneumoniae [5] = experiment: Antibacterial activity against beta-lactamase-positive ESBL-positive Klebsiella pneumoniae E476 assessed as mutant prevention concentration after overnight incubation; method in brief: as §1
Klebsiella pneumoniae [6] = experiment: Antibacterial activity against beta-lactamase-positive ESBL-negative Klebsiella pneumoniae E480 assessed as mutant prevention concentration after overnight incubation; method in brief: as §1
Klebsiella pneumoniae [7] = experiment: Antibacterial activity against beta-lactamase-positive ESBL-negative Klebsiella pneumoniae E477 assessed as mutant prevention concentration after overnight incubation; method in brief: as §1
Klebsiella pneumoniae [8] = experiment: Antibacterial activity against beta-lactamase-positive ESBL-negative Klebsiella pneumoniae E481 assessed as mutant prevention concentration after overnight incubation; method in brief: as §1
Klebsiella pneumoniae [9] = experiment: Antibacterial activity against beta-lactamase-positive ESBL-positive Klebsiella pneumoniae E457 assessed as mutant prevention concentration after overnight incubation; method in brief: as §1
Pseudomonas aeruginosa [10] = experiment: Antibacterial activity against Pseudomonas aeruginosa P327 assessed as mutant prevention concentration after overnight incubation
Pseudomonas aeruginosa [11] = experiment: Antibacterial activity against Pseudomonas aeruginosa P337 assessed as mutant prevention concentration after overnight incubation
Pseudomonas aeruginosa [12] = experiment: Antibacterial activity against Pseudomonas aeruginosa P338 assessed as mutant prevention concentration after overnight incubation
Pseudomonas aeruginosa [13] = experiment: Antibacterial activity against Pseudomonas aeruginosa P328 assessed as mutant prevention concentration after overnight incubation
Pseudomonas aeruginosa [14] = experiment: Antibacterial activity against Pseudomonas aeruginosa P349 assessed as mutant prevention concentration after overnight incubation
Pseudomonas aeruginosa [15] = experiment: Antibacterial activity against Pseudomonas aeruginosa P370 assessed as mutant prevention concentration after overnight incubation
Pseudomonas aeruginosa [16] = experiment: Antibacterial activity against Pseudomonas aeruginosa P358 assessed as mutant prevention concentration after overnight incubation
Pseudomonas aeruginosa [17] = experiment: Antibacterial activity against Pseudomonas aeruginosa P376 assessed as mutant prevention concentration after overnight incubation
Pseudomonas aeruginosa [18] = experiment: Antibacterial activity against Pseudomonas aeruginosa P326 assessed as mutant prevention concentration after overnight incubation
Acinetobacter baumannii [19] = experiment: Antibacterial activity against Acinetobacter baumannii A911 assessed as mutant prevention concentration after overnight incubation
Escherichia coli [20] = experiment: Antibacterial activity against beta-lactamase-negative Escherichia coli E345 assessed as mutant prevention concentration after overnight incubation
Escherichia coli [21] = experiment: Antibacterial activity against beta-lactamase-negative Escherichia coli E346 assessed as mutant prevention concentration after overnight incubation
Escherichia coli [22] = experiment: Antibacterial activity against beta-lactamase-negative Escherichia coli E347 assessed as mutant prevention concentration after overnight incubation
Escherichia coli [23] = experiment: Antibacterial activity against beta-lactamase-negative Escherichia coli E350 assessed as mutant prevention concentration after overnight incubation
Escherichia coli [24] = experiment: Antibacterial activity against beta-lactamase-negative Escherichia coli E408 assessed as mutant prevention concentration after overnight incubation
Escherichia coli [25] = experiment: Antibacterial activity against beta-lactamase-negative Escherichia coli E409 assessed as mutant prevention concentration after overnight incubation
Escherichia coli [26] = experiment: Antibacterial activity against beta-lactamase-positive ESBL-negative Escherichia coli E415 assessed as mutant prevention concentration after overnight incubation; method in brief: as §1
Escherichia coli [27] = experiment: Antibacterial activity against beta-lactamase-negative Escherichia coli E425 assessed as mutant prevention concentration after overnight incubation
Escherichia coli [28] = experiment: Antibacterial activity against beta-lactamase-positive ESBL-positive Escherichia coli E452 assessed as mutant prevention concentration after overnight incubation; method in brief: as §1
Escherichia coli [29] = experiment: Antibacterial activity against beta-lactamase-positive ESBL-positive Escherichia coli E459 assessed as mutant prevention concentration after overnight incubation; method in brief: as §1
Escherichia coli [30] = experiment: Antibacterial activity against beta-lactamase-positive ESBL-positive Escherichia coli E465 assessed as mutant prevention concentration after overnight incubation; method in brief: as §1
Klebsiella pneumoniae [31] = experiment: Antibacterial activity against beta-lactamase-negative Klebsiella pneumoniae E358 assessed as mutant prevention concentration after overnight incubation
Klebsiella pneumoniae [32] = experiment: Antibacterial activity against beta-lactamase-negative Klebsiella pneumoniae E360 assessed as mutant prevention concentration after overnight incubation
Klebsiella pneumoniae [33] = experiment: Antibacterial activity against beta-lactamase-negative Klebsiella pneumoniae E419 assessed as mutant prevention concentration after overnight incubation; method in brief: as §1
Escherichia coli [34] = experiment: Antibacterial activity against beta-lactamase-negative Escherichia coli E345 incubated up to 7 days by agar dilution method; settings: E345, 168 h
Klebsiella pneumoniae [35] = experiment: Antibacterial activity against beta-lactamase-positive ESBL-negative Klebsiella pneumoniae E472 incubated up to 7 days by agar dilution method; settings: E472, 168 h
Klebsiella pneumoniae [36] = experiment: Antibacterial activity against beta-lactamase-positive ESBL-negative Klebsiella pneumoniae E481 incubated up to 7 days by agar dilution method; settings: E481, 168 h
Klebsiella pneumoniae [37] = experiment: Antibacterial activity against beta-lactamase-positive ESBL-positive Klebsiella pneumoniae E453 incubated up to 7 days by agar dilution method; settings: E453, 168 h
Method in brief: (§2)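 MIC by CLSI agar dilution, with quality-control strains in each run. Beta-lactamase status was set by 30 μg cefazolin Kirby-Bauer disk diffusion. ESBL status was set by cefotaxime and ceftazidime disks (30 μg) with and without clavulanic acid (10 μg).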

Klebsiella pneumoniae [38] = experiment: Antibacterial activity against beta-lactamase-positive ESBL-negative Klebsiella pneumoniae E511 incubated up to 7 days by agar dilution method; settings: E511, 168 h
Escherichia coli [39] = experiment: Antibacterial activity against beta-lactamase-negative Escherichia coli E348 incubated up to 7 days by agar dilution method; settings: E348, 168 h
Escherichia coli [40] = experiment: Antibacterial activity against beta-lactamase-positive ESBL-negative Escherichia coli E412 incubated up to 7 days by agar dilution method; settings: E412, 168 h; method in brief: as §2
Escherichia coli [41] = experiment: Antibacterial activity against beta-lactamase-positive ESBL-negative Escherichia coli E415 incubated up to 7 days by agar dilution method; settings: E415, 168 h; method in brief: as §2
Escherichia coli [42] = experiment: Antibacterial activity against beta-lactamase-positive ESBL-positive Escherichia coli E459 incubated up to 7 days by agar dilution method; settings: E459, 168 h; method in brief: as §2
Escherichia coli [43] = experiment: Antibacterial activity against beta-lactamase-positive ESBL-negative Escherichia coli E483 […] by agar dilution method
Escherichia coli [44] = experiment: Antibacterial activity against beta-lactamase-positive ESBL-negative Escherichia coli E484 incubated up to 7 days by agar dilution method; settings: E484, 168 h
Klebsiella pneumoniae [45] = experiment: Antibacterial activity against beta-lactamase-negative Klebsiella pneumoniae E360 incubated up to 7 days by agar dilution method; settings: E360, 168 h
Klebsiella pneumoniae [46] = experiment: Antibacterial activity against beta-lactamase-negative Klebsiella pneumoniae E361 incubated up to 7 days by agar dilution method; settings: E361, 168 h
Klebsiella pneumoniae [47] = experiment: Antibacterial activity against beta-lactamase-negative Klebsiella pneumoniae E362 incubated up to 7 days by agar dilution method; settings: E362, 168 h

## C[C@@H](O)[C@H]1C(=O)N2C(C(=O)O)=C(SCCNC=N)C[C@H]12 [IMIPENEM ANHYDROUS]
Acinetobacter baumannii [1]
  MPC: 1 µg/mL
Acinetobacter baumannii [2]
  MPC: 1 µg/mL
Acinetobacter baumannii [3]
  MPC: 1 µg/mL
Klebsiella pneumoniae [4]
  MPC: 4 µg/mL
Klebsiella pneumoniae [5]
  MPC: >16 µg/mL
Klebsiella pneumoniae [6]
  MPC: >16 µg/mL
Klebsiella pneumoniae [7]
  MPC: 32 µg/mL
Klebsiella pneumoniae [8]
  MPC: 16 µg/mL
Klebsiella pneumoniae [9]
  MPC: 0.5 µg/mL
Pseudomonas aeruginosa [10]
  MPC: 16 µg/mL
Pseudomonas aeruginosa [11]
  MPC: 16 µg/mL
Pseudomonas aeruginosa [12]
  MPC: 16 µg/mL
Pseudomonas aeruginosa [13]
  MPC: 32 µg/mL
Pseudomonas aeruginosa [14]
  MPC: 32 µg/mL
Pseudomonas aeruginosa [15]
  MPC: 16 µg/mL
Pseudomonas aeruginosa [16]
  MPC: 128 µg/mL
Pseudomonas aeruginosa [17]
  MPC: 64 µg/mL
Pseudomonas aeruginosa [18]
  MPC: 32 µg/mL
Acinetobacter baumannii [19]
  MPC: 8 µg/mL
Escherichia coli [20]
  MPC: 0.5 µg/mL
Escherichia coli [21]
  MPC: 0.5 µg/mL
Escherichia coli [22]
  MPC: 0.5 µg/mL
Escherichia coli [23]
  MPC: 2 µg/mL
Escherichia coli [24]
  MPC: 1 µg/mL
Escherichia coli [25]
  MPC: 1 µg/mL
Escherichia coli [26]
  MPC: 0.5 µg/mL
Escherichia coli [27]
  MPC: 0.5 µg/mL
Escherichia coli [28]
  MPC: 0.5 µg/mL
Escherichia coli [29]
  MPC: 0.5 µg/mL
Escherichia coli [30]
  MPC: 0.5 µg/mL
Klebsiella pneumoniae [31]
  MPC: 0.5 µg/mL
Klebsiella pneumoniae [32]
  MPC: 1 µg/mL
Klebsiella pneumoniae [33]
  MPC: 1 µg/mL

## C[C@@H](O)[C@H]1C(=O)N2C(C(=O)O)=C(S[C@@H]3CN[C@H](CNS(N)(=O)=O)C3)[C@H](C)[C@H]12 [DORIPENEM]
Escherichia coli [34]
  MIC: 0.03 µg/mL (≈ 0.0713 µM)
Klebsiella pneumoniae [35]
  MIC: 2 µg/mL (≈ 4.76 µM)
Klebsiella pneumoniae [36]
  MIC: 2 µg/mL (≈ 4.76 µM)
Klebsiella pneumoniae [37]
  MIC: 0.06 µg/mL (≈ 0.143 µM)
Klebsiella pneumoniae [38]
  MIC: 2 µg/mL (≈ 4.76 µM)
Escherichia coli [39]
  MIC: 0.03 µg/mL (≈ 0.0713 µM)
Escherichia coli [40]
  MIC: 0.03 µg/mL (≈ 0.0713 µM)
Escherichia coli [41]
  MIC: 0.03 µg/mL (≈ 0.0713 µM)
Escherichia coli [42]
  MIC: 0.03 µg/mL (≈ 0.0713 µM)
Escherichia coli [43]
  MIC: 0.25 µg/mL (≈ 0.595 µM)
Escherichia coli [44]
  MIC: 2 µg/mL (≈ 4.76 µM)
Klebsiella pneumoniae [45]
  MIC: 0.06 µg/mL (≈ 0.143 µM)
Klebsiella pneumoniae [46]
  MIC: 0.06 µg/mL (≈ 0.143 µM)
Klebsiella pneumoniae [47]
  MIC: 0.06 µg/mL (≈ 0.143 µM)
Acinetobacter baumannii [1]
  MPC: 1 µg/mL
Acinetobacter baumannii [2]
  MPC: 2 µg/mL
Acinetobacter baumannii [3]
  MPC: 4 µg/mL
Klebsiella pneumoniae [4]
  MPC: 0.25 µg/mL
Klebsiella pneumoniae [5]
  MPC: 8 µg/mL
Klebsiella pneumoniae [6]
  MPC: 8 µg/mL
Klebsiella pneumoniae [7]
  MPC: >64 µg/mL
Klebsiella pneumoniae [8]
  MPC: 8 µg/mL
Klebsiella pneumoniae [9]
  MPC: 0.125 µg/mL
Pseudomonas aeruginosa [10]
  MPC: 4 µg/mL
Pseudomonas aeruginosa [11]
  MPC: 8 µg/mL
Pseudomonas aeruginosa [12]
  MPC: 4 µg/mL
Pseudomonas aeruginosa [13]
  MPC: 4 µg/mL
Pseudomonas aeruginosa [14]
  MPC: 8 µg/mL
Pseudomonas aeruginosa [15]
  MPC: 4 µg/mL
Pseudomonas aeruginosa [16]
  MPC: 64 µg/mL
Pseudomonas aeruginosa [17]
  MPC: 16 µg/mL
Pseudomonas aeruginosa [18]
  MPC: 16 µg/mL
Acinetobacter baumannii [19]
  MPC: 8 µg/mL
Escherichia coli [20]
  MPC: 0.06 µg/mL
Escherichia coli [21]
  MPC: 0.06 µg/mL
Escherichia coli [22]
  MPC: 0.06 µg/mL
Escherichia coli [23]
  MPC: 0.125 µg/mL
Escherichia coli [24]
  MPC: 0.06 µg/mL
Escherichia coli [25]
  MPC: 0.125 µg/mL
Escherichia coli [26]
  MPC: 0.06 µg/mL
Escherichia coli [27]
  MPC: 0.06 µg/mL
Escherichia coli [28]
  MPC: 0.125 µg/mL
Escherichia coli [29]
  MPC: 0.125 µg/mL
Escherichia coli [30]
  MPC: 0.5 µg/mL
Klebsiella pneumoniae [31]
  MPC: 0.125 µg/mL
Klebsiella pneumoniae [32]
  MPC: 0.125 µg/mL
Klebsiella pneumoniae [33]
  MPC: 0.25 µg/mL
